Reference: ChEMBL document CHEMBL2203053, “DNA binding acridine-thiazolidinone agents affecting intracellular glutathione” (Bioorg Med Chem, 2012)

System: Nucleic Acid
Experiment: Binding affinity to calf thymus DNA assessed as binding constant by spectrofluorimetry based McGhee von Hippel method
Assay type: nucleic-acid assay
Conditions: Bos taurus
Procedure, shortened: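 Fluorescence titration used compound at 26.7 µM in 0.01 M Tris buffer (pH 7.4, 24 °C). ctDNA was added stepwise from 0 to 32 µM bp at 2 µM intervals until spectra stopped changing. Excitation was 384 nm and emission was read at 410–470 nm. Binding constant K was derived by the McGhee–von Hippel method from Scatchard plot data.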

K: 3.19 ×10⁵ /M
Structure (SMILES): CN(C)c1ccc2cc3ccc(N(C)C)cc3nc2c1
